Source: PubChem BioAssay (several laboratories)
S1P4 antagonist – S1P4 receptor antagonists, primary screen, cell-based | inhibition, % at 4.98 µM | Sphingosine 1-phosphate receptor 4 (Homo sapiens), O95977 | S1P4-expressing cells, antagonist mode, reporter read-out | 0.26% of 220,000 active; in the data active = inhibition above about 29%
S1P4 agonist – S1P4 receptor agonists, primary screen, cell-based | Sphingosine 1-phosphate receptor 4 (Homo sapiens), O95977 | 0.35% of 220,000 active | AID 1509, 2009 | activation, % at 4.98 µM | S1P4-expressing cell line, agonist reporter assay; in the data active = activation above about 11%
L major viab – Leishmania major promastigote growth inhibition, primary screen; Leishmania major promastigotes, resazurin fluorescence viability; inhibition, % at 10 µM; 9% of 200,000 active; in the data active = inhibition above about 50%;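 note: promastigotes grown with compound for 44 hours at 28 °C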
MDM2 E3 inh – MDM2-luciferase reporter signal enhancers, primary screen, MDM2 E3 ligase inhibitor project, cell-based, luminescence, 1536-well | E3 ubiquitin-protein ligase Mdm2 (Homo sapiens), Q00987 | cell-based MDM2 ubiquitination luciferase reporter, 2 h; 0 = plate control, 100 = twice control, blank-subtracted | signal enhancement, % at 5 µM | 0.11% of 210,000 active | AID 1230, 2008;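 active = signal enhancement of 30% or more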;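 note: luminescence tracks abundance of the self-degrading MDM2-luciferase fusion protein; higher signal means inhibition of MDM2 E3 ligase activity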
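Assay system: stable mammalian line carrying autodegrading MDM2–luciferase fusion reporter; amount: 2000 cells seeded into each well; buffer or medium: DMEM; benchmarks: plate control and blank wells; signal: luciferase luminescence; timing: 2 h compound exposure at 37 °C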
S1P3 antagonist – S1P3 receptor antagonists, primary screen, cell-based; Sphingosine 1-phosphate receptor 3 (Homo sapiens), Q99500; CHO S1P3 NFAT-BLA reporter, FRET fluorescence, antagonist mode; inhibition, % at 4.98 µM; 0.27% of 170,000 active;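 active = inhibition above the plate cutoff, the mean inhibition of test wells on that plate plus 3 SD, cut at about 28% in these data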;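 note: cells challenged with S1P at its EC80 of 0.8 µM; blue over green emission ratio from cleaved BLA substrate after 4 h stimulation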
Target sequence (Q99500 whole entry, looked up): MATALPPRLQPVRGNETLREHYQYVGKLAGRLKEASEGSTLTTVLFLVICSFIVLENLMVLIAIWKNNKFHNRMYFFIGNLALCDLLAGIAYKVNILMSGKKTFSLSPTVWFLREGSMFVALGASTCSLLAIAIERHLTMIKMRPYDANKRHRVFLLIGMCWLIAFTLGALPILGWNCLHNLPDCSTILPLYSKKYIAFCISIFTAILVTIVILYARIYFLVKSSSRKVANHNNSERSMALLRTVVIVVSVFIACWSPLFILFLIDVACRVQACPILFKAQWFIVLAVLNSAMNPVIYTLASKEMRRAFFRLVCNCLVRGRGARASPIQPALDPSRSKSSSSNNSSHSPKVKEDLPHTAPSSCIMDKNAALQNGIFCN
Hits are given with their value; i = inactive; nt = no result shown. The entries come from a sample that favours hits as a whole.

SMILES	S1P4 antagonist	S1P4 agonist	L major viab	MDM2 E3 inh	S1P3 antagonist
COC(=O)c1cc(=O)n(CCc2ccc(OC)c(OC)c2)c(=Nc2ccc(F)c(Cl)c2)s1	i	i	98.3	i	nt
COC(=O)c1ccc(-n2c(C)cc(C(=O)COC(=O)CC3Sc4ccccc4NC3=O)c2C)cc1 (configuration not stated)	i	i	65.3	i	i
CC(=O)c1ccc(OCc2ccc(Oc3c(Cl)cccc3[N+](=O)[O-])cc2)cc1	i	i	i	i	i
NC(=O)C1CCN(Cc2nc(-c3ccccc3)no2)CC1	i	i	i	i	i
CCCN(C(=O)COc1ccc(Cl)cc1Cl)c1c(N)n(Cc2ccccc2)c(=O)[nH]c1=O	i	i	i	i	i
CCCCOC(=O)C1=C(C)Nc2ncnn2C1c1cc(OC)ccc1OC (configuration not stated)	i	i	i	i	i
COc1cccc(OC)c1C(=O)OCC(=O)NC(=O)NCc1ccccc1	i	i	i	i	i
COc1cccc(CN2C[C@]34C=C[C@@H](C[C@@H]3S2(=O)=O)O4)c1	nt	nt	nt	i	nt
O=C(c1cnc(Cl)c(Cl)c1)N1CCC(Cc2ccccc2)CC1	i	i	i	i	i
O=C(Cn1[nH]c(=O)c2ccccc2c1=O)N1CC=C(c2ccccc2)CC1	i	i	i	i	nt
COCCCNC(=O)c1cc(=O)n(Cc2ccc(Cl)cc2)c2ccccc12	i	i	i	i	i
CC(C)C1CC(CCNCc2ccc3c(c2)OCO3)(c2ccccc2)CCO1 (configuration not stated)	i	i	nt	i	i
Oc1c(/C=C/C=C/C=Nc2ccccc2)sc(=S)n1Cc1ccccc1	i	i	nt	i	i
Cc1ccc2nc3c(cc(C(=O)NCC4CCCO4)c(=N)n3CCCOC(C)C)c(=O)n2c1 (configuration not stated)	i	i	i	i	i
COCCNC(=S)N/N=C/c1ccc(OCc2ccc(C(=O)OC)cc2)cc1	i	i	i	i	i
CCOC(=O)c1c(C)[nH]c(C)c1C(=O)COC(=O)c1cccc(S(=O)(=O)N(CC)CC)c1	i	i	99	i	nt
Cc1ccc(NC(=O)CN2CCC(NC(=O)Cc3ccccc3)CC2)c(C)c1	i	i	69.7	i	i
O=C(CCN1CCN(C/C=C/c2ccccc2)CC1)Nc1ccccc1F	i	i	97.2	i	i
COc1ccc(N/N=C(/C(C)=O)N2CCCc3ccccc32)cc1	i	i	nt	i	i
N#C/C(=C/c1ccncc1)c1nc2ccccc2c(=O)[nH]1	i	i	nt	i	i
Cc1nn(Cc2ccccc2Cl)c(C)c1C(=O)NCCN1C(=O)S/C(=C\c2ccccc2)C1=O	i	i	i	i	i
COCCNc1nc2nonc2nc1N(C)Cc1cccc2cnccc12	i	i	i	48	i
CCCCN1C(=O)Cc2c1nc(N)c1c(N)nc(N(CCC)CCC)c(C#N)c21	i	i	i	i	nt
COc1cc(S(=O)(=O)N2CCN(Cc3ccc4c(c3)OCO4)CC2)c(C)cc1C	i	i	i	i	i
S=C(NCC1CCCO1)Nc1ccccc1Cl (configuration not stated)	i	i	64.5	i	i
SMILES	S1P4 antagonist	S1P4 agonist	L major viab	MDM2 E3 inh	S1P3 antagonist
O=C(C1CCN(C2CCN(C/C(Cl)=C/c3ccccc3)CC2)CC1)N1CCOCC1	i	i	97	i	i
O=S1(=O)c2ccccc2C(CCO)N1Cc1ccccc1 (configuration not stated)	nt	nt	nt	i	nt
S=C(NC1CCCCC1)N1CCN(C/C=C/c2ccccc2)CC1	i	i	94.4	i	i
Cc1ccc(NC(=S)N(Cc2cccs2)Cc2cc3cccc(C)c3[nH]c2=O)cc1	i	i	92	i	i
c1ccc(CN(Cc2ccco2)C(c2ccncc2)c2nnnn2C2CCCC2)cc1 (configuration not stated)	i	i	95.2	i	i
CC12CCC(C(=O)N3CCCc4ccccc43)(OC1=O)C2(C)C (configuration not stated)	i	i	i	i	i
CCC(C)Nc1nc(-c2cccc(OC)c2O)nc2ccccc12 (configuration not stated)	i	i	58.5	i	nt
Cc1nc2ccc(NC(=O)c3cccc(S(=O)(=O)N4CC(C)OC(C)C4)c3)cc2s1 (configuration not stated)	i	i	98	i	nt
CN1CCN(c2ccc(-c3ccc4ccccc4n3)cc2)CC1	i	i	92	i	i
CC(C)(CN1CCN(C(c2ccccc2)c2ccccc2)CC1)NS(=O)(=O)c1ccccc1	i	i	nt	i	i
